The values below come from ChEMBL document CHEMBL1142209, “Inhibition of Plasmodium falciparum choline kinase by hexadecyltrimethylammonium bromide: a possible antimalarial mechanism” (Antimicrob Agents Chemother, 2007).

Assay [1] concerns Plasmodium falciparum. The experiment in a line: Inhibition of Plasmodium falciparum choline kinase at 50 uM in presence of 250 uM ATP.
In assay [2] the test system is Plasmodium falciparum. The experiment in a line: Inhibition of Plasmodium falciparum choline kinase at 150 uM in presence of 250 uM ATP.
The test system of assay [3] is Plasmodium falciparum. The experiment in a line: Inhibition of Plasmodium falciparum choline kinase at 50 uM in presence of 100 uM ATP.
The subject of assay [4] is Plasmodium falciparum. In words: Inhibition of Plasmodium falciparum choline kinase at 150 uM in presence of 100 uM ATP.
Assay [5] relates to Plasmodium falciparum. The experiment in a line: Inhibition of choline kinase in Plasmodium falciparum NF54 assessed as incorporation of [methlyl-14C]choline into phosphocholine at 10 uM. A digest of the protocol: (§1)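 NF-54 culture (15% parasitemia, 5% hematocrit) treated 1 h at 37°C (90% N2, 5% CO2) and washed. Labelled 4 h with 40 μM [methyl-14C]choline (5.6 mCi/mmol). Cells lysed in 5% TCA with freeze-thaw; phosphatidylcholine counted in pellet. Ether-extracted supernatant split on Dowex-50W: phosphocholine unbound, free choline eluted with 1 N HCl. Compared with DMSO control.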

For assay [6], the system named is Plasmodium falciparum. The experiment in a line: Inhibition of phosphocholine biosynthesis in Plasmodium falciparum NF54 as intracellular free choline at 10 uM. It is filed as functional, organism-based. The essentials: as §1
In assay [7] the test system is Plasmodium yoelii. In words: Antimalarial activity against intraperitoneal inoculated Plasmodium yoelii N67 in Swiss mice (Mus musculus) at 20 mg/kg intraperitoneal dose on day 4. The conditions noted are these: N-67. It is filed as functional, organism-based. The arrangement: dose 20 mg/kg. The essentials:
(§2)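 P. yoelii N-67 in Swiss mice (22 ± 2 g, five per group), 1 × 10^5 parasitized RBC i.p. on day 0. Aqueous suspension given i.p. (0.20 ml) from 6 h post-inoculation, days 0–3. Day-4 parasitemia from Giemsa smears; % suppression = [(C − T)/C] × 100 on group means vs vehicle.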

The subject of assay [8] is Plasmodium falciparum. The experiment in a line: Inhibition of Plasmodium falciparum NF54 as [3H]hypoxanthine uptake at 20 uM. It is filed as functional, organism-based. A digest of the protocol: (§3)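 Asynchronous P. falciparum NF-54 in human B+ erythrocytes (1% hematocrit, 0.5–0.7% parasitemia) exposed to compound (DMSO stock diluted in RPMI) for 48 h. Then washed and pulsed 48 h with [3H]hypoxanthine 0.7 μCi/well. Harvested on glass-fibre filters and counted by scintillation. % inhibition vs DMSO control; three experiments in triplicate.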

The subject of assay [9] is Plasmodium falciparum. In words: Growth inhibition of schizont Plasmodium falciparum NF54 at 10 uM. It is filed as functional, organism-based. A digest of the protocol:
(§4)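 Sorbitol-synchronized NF-54 at 0.5% ring parasitemia, 1% hematocrit. Rings (0 h), trophozoites (24 h) or schizonts (36 h) exposed 8 h in CRPMI, then washed out. [3H]hypoxanthine (0.7 μCi/well) added at 24, 48 or 60 h respectively; harvest at 72 h and scintillation count. Read against stage-matched DMSO control; three experiments in triplicate.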

In assay [10] the test system is Plasmodium falciparum. The experiment in a line: Inhibition of Plasmodium falciparum choline kinase. A digest of the protocol: (§5)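 Purified recombinant PfCK (5 μg; Ni-NTA affinity plus gel filtration) incubated at 37°C for 45 min in 100 mM Tris-Cl pH 8.8, 5 mM ATP, 6 mM MgCl2, 250 μM [methyl-14C]choline (5.6 mCi/mmol). Stopped with Dowex-50W slurry; [14C]phosphocholine in supernatant counted by scintillation. DMSO control = 100%. Three experiments in triplicate.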

Assay [11] relates to Plasmodium falciparum. The experiment in a line: Inhibition of Plasmodium falciparum NF54 trophozoite at 10 uM. It is filed as functional, organism-based. A digest of the protocol: as §4
Assay [12] concerns Plasmodium falciparum. In words: Inhibition of Plasmodium falciparum choline kinase at 100 uM. The essentials: as §5
Assay [13] relates to Plasmodium falciparum. In words: Inhibition of Plasmodium falciparum NF54 as [3H]hypoxanthine uptake at 10 uM. It is filed as functional, organism-based. The essentials: as §3
In assay [14] the test system is Plasmodium falciparum. In words: Inhibition of Plasmodium falciparum NF54 ring stage at 30 uM. It is filed as functional, organism-based. The essentials: as §4
In assay [15] the test system is Plasmodium yoelii. In words: Antimalarial activity at day 4 against intravenously inoculated Plasmodium yoelii N67 in Swiss mice (Mus musculus) at 20 mg/kg intraperitoneal dose. Also on record: dose 20 mg/kg. It is filed as functional, organism-based. The following applies: N-67. A digest of the protocol:
(§6)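 P. yoelii N-67 in Swiss mice (22 ± 2 g, five per group), 1 × 10^4 parasitized RBC i.v. on day 0. Aqueous suspension given i.p. (0.20 ml) from 6 h post-inoculation, days 0–3. Day-4 parasitemia from Giemsa smears; % suppression = [(C − T)/C] × 100 on group means vs vehicle.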

The subject of assay [16] is Plasmodium yoelii. The experiment in a line: Antimalarial activity against intravenously inoculated Plasmodium yoelii N67 in Swiss mice (Mus musculus) at 5 mg/kg intraperitoneal dose on day 4. It is filed as functional, organism-based. Also on record: dose 5 mg/kg. The conditions noted are these: N-67. A digest of the protocol: as §6
Assay [17] deals with Plasmodium yoelii. In words: Antimalarial activity against intraperitoneal inoculated Plasmodium yoelii N67 in Swiss mice (Mus musculus) at 5 mg/kg intraperitoneal dose on day 4. Also on record: dose 5 mg/kg. It is filed as functional, organism-based. The conditions noted are these: N-67. A digest of the protocol: as §2
For assay [18], the system named is Plasmodium falciparum. In words: Inhibition of phosphatidylcholine biosynthesis in Plasmodium falciparum NF54 as [methlyl-14C]choline uptake. It is filed as functional, organism-based. A digest of the protocol: as §1
For assay [19], the system named is Plasmodium yoelii. In words: Antimalarial activity against intravenously inoculated Plasmodium yoelii N67 in Swiss mice (Mus musculus) at 10 mg/kg intraperitoneal dose on day 4. It is filed as functional, organism-based. The arrangement: dose 10 mg/kg. The conditions noted are these: N-67. A digest of the protocol:
as §6

For assay [20], the system named is Plasmodium yoelii. In words: Antimalarial activity against intraperitoneal inoculated Plasmodium yoelii N67 in Swiss mice (Mus musculus) at 10 mg/kg intraperitoneal dose on day 4. Also on record: dose 10 mg/kg. It is filed as functional, organism-based. The following applies: N-67. A digest of the protocol: as §2

The term inhibition denotes the percentage by which the read-out fell short of the control. In the case of `C[N+]1(C)CCOC(O)(c2ccc(-c3ccc(C4(O)C[N+](C)(C)CCO4)cc3)cc2)C1` (stereo unspecified), the inhibition was found to be 16% with Plasmodium falciparum [1], 18% in the assay with Plasmodium falciparum [2], 16% in the assay on Plasmodium falciparum [3] and 18% in the assay on Plasmodium falciparum [4].

Turning to hexadecyltrimethylammonium bromide, the inhibition in the assay on Plasmodium falciparum [5] worked out at 57%; in the assay with Plasmodium falciparum [6], 42%; with Plasmodium falciparum [8] it was 81%; in the assay with Plasmodium falciparum [3], 60%; in the assay with Plasmodium falciparum [9], 51%; with Plasmodium falciparum [11] it was 62%. Also, the inhibition with Plasmodium falciparum [12] was 60%; in the assay with Plasmodium falciparum [13], 62%; with Plasmodium falciparum [14], 33.3%. Also, the Activity is 77.2% in the assay with Plasmodium yoelii [7]; “Dose-dependent effect” with Plasmodium falciparum [10]; 83.7% in the assay on Plasmodium yoelii [15]; 48.7% with Plasmodium yoelii [16]; 36.8% with Plasmodium yoelii [17]; “Dose-dependent effect” in the assay with Plasmodium falciparum [18]. For the same compound, the Activity turned out to be 64.2% in the assay with Plasmodium yoelii [19] and 52.4% in the assay on Plasmodium yoelii [20].
